Laboratory results taken from ChEMBL document CHEMBL1641447, “Rational design and synthesis of potent aminoglycoside antibiotics against resistant bacterial strains” (2011).
In brackets after ≈: the same amount, converted by molar mass.

Experiments:
Assay type in all cases: functional
Staphylococcus aureus [1] = experiment: Antibacterial activity against methicillin-resistant Staphylococcus aureus ATCC 33591 after 16-20 hrs by microdilution broth method
Method in brief: (§1)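 CLSI broth microdilution on hydrochloride salts (HPLC purity over 98%). Actively growing broth cultures were adjusted to McFarland 0.5 and added to 2-fold drug dilutions to give a final inoculum of […]. Trays were covered and incubated at 37 °C for 16–20 h. MIC ([…]) was taken as the lowest concentration preventing visible growth. Tests were run in triplicate.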

[2] = tested on: Staphylococcus epidermidis; experiment: Antibacterial activity against Staphylococcus epidermidis 07-9 clinical isolate expressing APH(30)-IIIa after 16-20 hrs by microdilution broth method
Method in brief: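 Clinical isolate from a Beijing Friendship Hospital patient (2007), with aph(3′)-IIIa confirmed by PCR. CLSI broth microdilution with hydrochloride salts in twofold dilutions, inoculum from actively growing culture at McFarland 0.5, 37 °C for 16–20 h in covered trays. MIC (µg/mL) was the lowest concentration inhibiting visible growth; triplicate runs.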

Staphylococcus aureus [3] = experiment: Antibacterial activity against Staphylococcus aureus ATCC 29213 after 16-20 hrs by microdilution broth method
Method in brief: (§2)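 CLSI broth microdilution with test agents as hydrochloride salts (HPLC purity over 98%), twofold dilutions in 96-well trays. Actively growing broth cultures were diluted to McFarland 0.5 for the inoculum. Trays were covered and incubated at 37 °C for 16–20 h. MIC (µg/mL) was the lowest concentration without visible growth; triplicate runs.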

[4] = tested on: Staphylococcus epidermidis; experiment: Antibacterial activity against Staphylococcus epidermidis ATCC 12228 after 16-20 hrs by microdilution broth method; method in brief: as §2
Escherichia coli [5] = experiment: Antibacterial activity against Escherichia coli ATCC 25922 after 16-20 hrs by microdilution broth method; method in brief: as §2
Escherichia coli [6] = experiment: Antibacterial activity against Escherichia coli ATCC 35218 after 16-20 hrs by microdilution broth method; method in brief: as §2
Mortierella alpina = experiment: Antibacterial activity against Mortierella alpina ATCC 32221 after 16-20 hrs by microdilution broth method
Pseudomonas aeruginosa = experiment: Antibacterial activity against Pseudomonas aeruginosa ATCC 27853 after 16-20 hrs by microdilution broth method; method in brief: as §2
Klebsiella pneumoniae = experiment: Antibacterial activity against Klebsiella pneumoniae ATCC 700603 after 16-20 hrs by microdilution broth method; method in brief: as §2
Enterococcus faecalis = experiment: Antibacterial activity against Enterococcus faecalis ATCC 29212 after 16-20 hrs by microdilution broth method; method in brief: as §2
[7] = tested on: Staphylococcus epidermidis; experiment: Antibacterial activity against methicillin-resistant isolate Staphylococcus epidermidis 08-18 after 16-20 hrs by microdilution broth method; method in brief: as §1
Escherichia coli [8] = experiment: Antibacterial activity against Escherichia coli BL21 expressing pET29a engineering strain expressing APH(30)-Ia after 16-20 hrs by microdilution broth method; method in brief: as §1

Compound | MIC (Staphylococcus aureus [1]) [µg/mL] | MIC [2] [µg/mL] | MIC (Staphylococcus aureus [3]) [µg/mL] | MIC [4] [µg/mL] | MIC (Escherichia coli [5]) [µg/mL] | MIC (Escherichia coli [6]) [µg/mL] | MIC (Mortierella alpina) [µg/mL] | MIC (Pseudomonas aeruginosa) [µg/mL] | MIC (Klebsiella pneumoniae) [µg/mL] | MIC (Enterococcus faecalis) [µg/mL] | MIC [7] [µg/mL] | MIC (Escherichia coli [8]) [µg/mL]
Cc1ccccc1C(=O)NCC(=O)N[C@H]1[C@H](O)[C@@H](N)[C@@H](O[C@H]2[C@H](O)[C@@H](O[C@H]3O[C@H](CO)[C@@H](O)[C@H](N)[C@H]3O)[C@H](N)C[C@@H]2N)O[C@@H]1CN | 64 (≈ 97.3 µM) | > 128 | 2 (≈ 3.04 µM) | 0.5 (≈ 0.76 µM) | 4 (≈ 6.08 µM) | 4 (≈ 6.08 µM) | > 128 | 32 (≈ 48.7 µM) | 64 (≈ 97.3 µM) | 64 (≈ 97.3 µM) | 8 (≈ 12.2 µM) | > 128
NC[C@H]1O[C@H](O[C@H]2[C@H](O)[C@@H](O[C@H]3O[C@H](CO)[C@@H](O)[C@H](N)[C@H]3O)[C@H](N)C[C@@H]2N)[C@H](N)[C@@H](O)[C@@H]1NC(=O)C1CCCCC1 | 4 (≈ 6.75 µM) | > 128 | 1 (≈ 1.69 µM) | 0.25 (≈ 0.422 µM) | 2 (≈ 3.37 µM) | 2 (≈ 3.37 µM) | > 128 | 8 (≈ 13.5 µM) | 32 (≈ 54 µM) | 64 (≈ 108 µM) | 1 (≈ 1.69 µM) | 64 (≈ 108 µM)
NC[C@@H]1O[C@@H](O[C@H]2[C@H](O)[C@@H](O[C@H]3O[C@H](CO)[C@@H](O)[C@H](N)[C@H]3O)[C@H](N)C[C@@H]2N)[C@@H](O)[C@H](O)[C@H]1O [KANAMYCIN A] | 128 (≈ 264 µM) | > 128 | 2 (≈ 4.13 µM) | 1 (≈ 2.06 µM) | 2 (≈ 4.13 µM) | 4 (≈ 8.26 µM) | > 128 | > 128 | 64 (≈ 132 µM) | 64 (≈ 132 µM) | 8 (≈ 16.5 µM) | > 128
NC[C@H]1O[C@H](O[C@H]2[C@H](O)[C@@H](O[C@H]3O[C@H](CO)[C@@H](O)[C@H](N)[C@H]3O)[C@H](N)C[C@@H]2N)[C@H](N)[C@@H](O)[C@@H]1O [BEKANAMYCIN] | > 128 | > 128 | 1 (≈ 2.07 µM) | 0.25 (≈ 0.517 µM) | 4 (≈ 8.27 µM) | 4 (≈ 8.27 µM) | > 128 | 64 (≈ 132 µM) | 16 (≈ 33.1 µM) | 64 (≈ 132 µM) | 32 (≈ 66.2 µM) | 64 (≈ 132 µM)
NCCCC(=O)N[C@H]1[C@H](O)[C@@H](N)[C@@H](O[C@H]2[C@H](O)[C@@H](O[C@H]3O[C@H](CO)[C@@H](O)[C@H](N)[C@H]3O)[C@H](N)C[C@@H]2N)O[C@@H]1CN | 2 (≈ 3.52 µM) | 32 (≈ 56.4 µM) | 0.25 (≈ 0.44 µM) | < 0.06 | 1 (≈ 1.76 µM) | 1 (≈ 1.76 µM) | > 128 | 0.5 (≈ 0.881 µM) | 1 (≈ 1.76 µM) | 32 (≈ 56.4 µM) | 0.25 (≈ 0.44 µM) | 8 (≈ 14.1 µM)
CC(=O)N[C@H]1[C@H](O)[C@@H](N)[C@@H](O[C@H]2[C@H](O)[C@@H](O[C@H]3O[C@H](CO)[C@@H](O)[C@H](N)[C@H]3O)[C@H](N)C[C@@H]2N)O[C@@H]1CN | 16 (≈ 30.5 µM) | > 128 | 2 (≈ 3.81 µM) | 0.5 (≈ 0.953 µM) | 2 (≈ 3.81 µM) | 8 (≈ 15.3 µM) | > 128 | 4 (≈ 7.63 µM) | 2 (≈ 3.81 µM) | > 128 | 2 (≈ 3.81 µM) | 128 (≈ 244 µM)
NC[C@H]1O[C@H](O[C@H]2[C@H](O)[C@@H](O[C@H]3O[C@H](CO)[C@@H](O)[C@H](N)[C@H]3O)[C@H](N)C[C@@H]2N)[C@H](N)[C@@H](O)[C@@H]1NC(=O)C1CCNCC1 | 2 (≈ 3.37 µM) | 128 (≈ 216 µM) | 1 (≈ 1.68 µM) | 0.25 (≈ 0.421 µM) | 2 (≈ 3.37 µM) | 2 (≈ 3.37 µM) | > 128 | 2 (≈ 3.37 µM) | 8 (≈ 13.5 µM) | 128 (≈ 216 µM) | 0.25 (≈ 0.421 µM) | 4 (≈ 6.74 µM)
CN(C)[C@H]1[C@H](O)[C@@H](N)[C@@H](O[C@H]2[C@H](O)[C@@H](O[C@H]3O[C@H](CO)[C@@H](O)[C@H](N)[C@H]3O)[C@H](N)C[C@@H]2N)O[C@@H]1CN | > 128 | > 128 | 32 (≈ 62.7 µM) | 16 (≈ 31.3 µM) | 128 (≈ 251 µM) | 64 (≈ 125 µM) | > 128 | > 128 | 64 (≈ 125 µM) | > 128 | 32 (≈ 62.7 µM) | > 128
